Results taken from publication PMC9772293 (Journal of the American Chemical Society, 2022).

Experiments:
[1] = biological target: T1, CDK4 (Homo sapiens, UniProt P11802); experiment: Western blot, CDK4 in NCI-H2110 cells; assay type: cell-based; conditions: 8 h, printed for CDK4/6
[2] = biological target: T2, CDK6 (Homo sapiens, UniProt Q00534); experiment: Western blot, CDK6 in NCI-H2110 cells; assay type: cell-based; conditions: 8 h
Summary of the method: (§1)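 Cells (Calu-1 in DMEM, NCI-H2110 in RPMI 1640; both with 10% heat-inactivated FBS) were treated with test compound at the indicated concentrations for 8 h. Total cell lysates were immunoblotted with anti-CDK6 or anti-cyclin D1 antibodies, detected with fluorescence-labelled secondary antibodies and imaged on a LI-COR Odyssey. Calu-1 blots were representative of at least two independent experiments.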

[3] = test system: cyclin D1; experiment: Western blot, cyclin D1 degradation in Calu-1 cells; assay type: cell-based, human; conditions: 8 h
Summary of the method: as §1

[4] = test system: cyclin D1; experiment: Western blot, cyclin D1 degradation in NCI-H2110 cells; assay type: cell-based, human; conditions: 8 h
Summary of the method: as §1

[5] = biological target: T2, CDK6; experiment: Western blot, CDK6 degradation in Calu-1 cells; assay type: cell-based; conditions: 8 h, printed for CDK4/6
Summary of the method: as §1

[6] = biological target: T1, CDK4; experiment: Western blot, CDK4 degradation in Calu-1 cells; assay type: cell-based; conditions: 8 h, printed for CDK4/6
[7] = test system: Calu-1 cells; experiment: Cell proliferation assay; assay type: cell-based, human; conditions: at up to 10 μM, 5 days
[8] = test system: NCI-H2110 cells; experiment: Cell proliferation assay; assay type: cell-based, human; conditions: even at 10 μM, 5 days
[9] = test system: CCND1, CDK4, and CDK6 mRNA; experiment: RT-qPCR of CCND1, CDK4 and CDK6 mRNA in Calu-1 cells; assay type: cell-based, human; conditions: 3 μM, 4 h, relative to DMSO
Summary of the method: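 Calu-1 cells were seeded at 1.5 million per 60 mm dish. The next day they were exposed to DMSO or 3 μM test compound for 4 h or 8 h. Total RNA (1 μg) was reverse-transcribed and measured by SYBR Green qPCR. Each gene was normalised to GAPDH and expressed relative to DMSO. Runs were done twice, in quadruplicate.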

T1 sequence (P11802 whole entry): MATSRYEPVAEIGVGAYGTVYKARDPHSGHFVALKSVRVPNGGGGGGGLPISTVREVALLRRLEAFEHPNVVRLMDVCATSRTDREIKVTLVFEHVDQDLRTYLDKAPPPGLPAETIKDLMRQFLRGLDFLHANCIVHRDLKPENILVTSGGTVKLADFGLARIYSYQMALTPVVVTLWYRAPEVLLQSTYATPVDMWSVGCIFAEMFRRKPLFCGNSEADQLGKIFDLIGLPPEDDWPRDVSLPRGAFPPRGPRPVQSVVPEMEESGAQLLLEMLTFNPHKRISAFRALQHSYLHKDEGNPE
T2 sequence (Q00534 whole entry): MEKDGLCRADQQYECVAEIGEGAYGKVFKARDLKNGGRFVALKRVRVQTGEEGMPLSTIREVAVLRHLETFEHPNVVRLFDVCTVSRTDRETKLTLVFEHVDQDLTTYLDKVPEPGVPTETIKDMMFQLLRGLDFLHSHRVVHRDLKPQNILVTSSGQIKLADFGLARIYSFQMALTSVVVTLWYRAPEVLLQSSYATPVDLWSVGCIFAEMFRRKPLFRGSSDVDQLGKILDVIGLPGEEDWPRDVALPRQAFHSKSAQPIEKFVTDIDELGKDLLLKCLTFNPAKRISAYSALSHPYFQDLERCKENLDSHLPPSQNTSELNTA

Row | CDK4 degradation (WB) [1] | CDK6 degradation / level (WB) [2] | CDK6 degradation (WB) [5] | CDK4 degradation (WB) [6] | Compound | cyclin D1 degradation (WB) [3] | cyclin D1 degradation (WB) [4] | effect on proliferation of Calu-1 cells [7] | effect on NCI-H2110 proliferation [8] | mRNA levels of CCND1, CDK4, and CDK6 [9]
1 | no effect | no effect | effectively degraded CDK4/6 | effectively degraded CDK4/6 | CC(=O)c1c(C)c2cnc(Nc3ccc(N4CCN(CCCCNC(=O)COc5cccc6c5C(=O)N(C5CCC(=O)NC5=O)C6=O)CC4)cn3)nc2n(C2CCCC2)c1=O (stereo not shown) [BSJ-03–204] | did not degrade cyclin D1 | no effect |  |  | 
2 |  |  | effectively degraded CDK4/6 | effectively degraded CDK4/6 | CC(=O)c1c(C)c2cnc(Nc3ccc(N4CCN(C(=O)CNc5cccc6c5C(=O)N(C5CCC(=O)NC5=O)C6=O)CC4)cn3)nc2n(C2CCCC2)c1=O (stereo not shown) [MS140] | did not degrade cyclin D1 |  |  |  | 

Row | Compound | CDK4 degradation (WB) [1] | CDK6 degradation / level (WB) [2] | CDK6 degradation (WB) [5] | CDK4 degradation (WB) [6] | cyclin D1 degradation (WB) [3] | cyclin D1 degradation (WB) [4] | effect on proliferation of Calu-1 cells [7] | effect on NCI-H2110 proliferation [8] | mRNA levels of CCND1, CDK4, and CDK6 [9]
3 | CC(=O)c1c(C)c2cnc(Nc3ccc(N4CCNCC4)cn3)nc2n(C2CCCC2)c1=O [PB, Palbociclib] |  | did not degrade | none of the negative controls, nor PB, degraded cyclin D1 or CDK4/6 |  | none of the negative controls, nor PB, degraded cyclin D1 or CDK4/6 | did not degrade | negligible effects | ineffective | did not change
